Data from ChEMBL document CHEMBL1157852, “Modulation of doxorubicin activity in cancer cells by conjugation with fatty acyl and terpenyl hydrazones” (Eur J Med Chem, 2010).
Activity calls are given as the source filed them. The rule behind the calls is not given here.

Assays:
HL-60 [1] = experiment: Cytotoxicity against human HL60 cells assessed as increase in ROS production at 5 uM after 24 hrs by NBT reduction assay relative to control; format: functional
Summary of the method: (§1)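 NBT assay. HL-60 cells (0.5×10⁶/mL) or trypsinised 518A2 cells (5×10⁴/mL) pre-incubated 24 h at 37 °C, then given compound at a final 5 µM for 24 or 72 h. Medium removed; cells incubated with 0.1% NBT for 1 h (HL-60) or 4 h (518A2). Diformazan dissolved in 2 M KOH/DMSO; A630 read against 405 nm. Given as % of untreated controls; double quadruplicates.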

518A2 [2] = experiment: Induction of apoptosis in human 518A2 cells assessed as appearance of intact mitochondria in cytosol at 5 uM after 6 hrs using JC1 dye relative to control; format: functional
Summary of the method: (§2)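 Mitochondrial membrane potential measured with JC-1. Cells exposed to 5 µM compound for 6 or 18 h, pelleted at 400 g, stained with 0.2× JC-1 at 37 °C for 15 min (HL-60) or 35 min (518A2), washed and resuspended in PBS. Red fluorescence (ex 585/em 590 nm) and green (ex 510/em 527 nm) read; red/green ratio relative to untreated controls (100%). Mean ± SD, four independent experiments.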

MCF7 [3] = experiment: Cytotoxicity against human topotecan-resistant MCF7 cells after 72 hrs by MTT assay in presence of […] BCRP inhibitor fumitremorgin C; format: functional, cell-based; details: MCF7, 72 h
Summary of the method: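 MCF-7/Topo cells grown in E-MEM with 2.2 g/L NaHCO₃, 110 mg/L sodium pyruvate and 5% FCS. Cells were seeded, cultured 24 h, given fumitremorgin C, then exposed to compound for 72 h. MTT was added (final 0.1%) for 2 h, medium discarded, and formazan dissolved in 10% SDS/DMSO with 0.6% acetic acid. A570 (630 background) read versus untreated controls; IC50 from concentration-response curves; four independent experiments, mean ± SD.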

HL-60 [4] = experiment: Induction of apoptosis in human HL60 cells assessed as appearance of intact mitochondria in cytosol at 5 uM after 18 hrs using JC1 dye relative to control; format: functional; summary of the method: as §2
HL-60 [5] = experiment: Induction of apoptosis in human HL60 cells assessed as appearance of intact mitochondria in cytosol at 5 uM after 6 hrs using JC1 dye relative to control; format: functional; summary of the method: as §2
HL-60 [6] = experiment: Cytotoxicity against human HL60 cells assessed as increase in ROS production at 5 uM after 72 hrs by NBT reduction assay relative to control; format: functional; summary of the method: as §1
MCF7 [7] = experiment: Cytotoxicity against human topotecan-resistant MCF7 cells after 72 hrs by MTT assay; format: functional, cell-based; details: MCF7, 72 h
Summary of the method: (§3)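 MTT assay. Cells seeded and cultured 24 h, then exposed to compound for 24, 48 or 72 h. MTT added to a final 0.05% (HL-60, 518A2) or 0.1% (KB-V1, MCF-7) for 2 h. Formazan dissolved in 10% SDS/DMSO with 0.6% acetic acid; absorbance read at 570 nm against 630 nm background. Viability taken relative to untreated controls (100%). IC50 from concentration-response curves, mean ± SD of four independent experiments.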

518A2 [8] = experiment: Induction of apoptosis in human 518A2 cells assessed as appearance of intact mitochondria in cytosol at 5 uM after 18 hrs using JC1 dye relative to control; format: functional; summary of the method: as §2
[9] = Cytotoxicity against human 518A2 cells assessed as increase in ROS production at 5 uM after 24 hrs by NBT reduction assay relative to control; format: functional; summary of the method: as §1
518A2 [10] = experiment: Induction of apoptosis in human 518A2 cells assessed as increase of caspase 3 activity at 5 uM after 1 to 24 hrs by luminometric assay; format: functional, cell-based
Summary of the method: (§4)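 HL-60 and 518A2 cells treated with 5 µM compound and sampled at intervals from 1 to 24 h. Lysed in 50 mM Tris-HCl pH 7.4, 150 mM NaCl, 1% Triton X-100 with protease inhibitors for 15 min at 4 °C, spun at 800 g. Protein measured by Bradford. Caspase-3/7, -8 and -9 activities read with luminogenic peptide substrates; reported as relative luminescence.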

518A2 [11] = experiment: Induction of apoptosis in human 518A2 cells assessed as increase of caspase 8 activity at 5 uM after 1 to 24 hrs by luminometric assay; format: functional, cell-based; summary of the method: as §4
MCF7 [12] = experiment: Cytotoxicity against human topotecan-resistant MCF7 cells after 24 hrs by MTT assay; format: functional, cell-based; details: MCF7, 24 h; summary of the method: as §3
[13] = Cytotoxicity against human vinblastine-resistant KBV1 cells after 48 hrs by MTT assay; format: functional, cell-based; details: KB-V1, 48 h; summary of the method: as §3
HL-60 [14] = experiment: Cytotoxicity against human HL60 cells after 72 hrs by MTT assay; format: functional, cell-based; details: HL-60, 72 h; summary of the method: as §3
[15] = Cytotoxicity against human 518A2 cells assessed as increase in ROS production at 5 uM after 72 hrs by NBT reduction assay relative to control; format: functional; summary of the method: as §1
HL-60 [16] = experiment: Cytotoxicity against human HL60 cells after 24 hrs by MTT assay; format: functional, cell-based; details: HL-60, 24 h; summary of the method: as §3
[17] = Cytotoxicity against human 518A2 cells after 48 hrs by MTT assay; format: functional, cell-based; details: 518A2, 48 h; summary of the method: as §3
[18] = Cytotoxicity against human vinblastine-resistant KBV1 cells after 72 hrs by MTT assay in presence of 24 mM ABC transporter inhibitor verapamil hydrochloride; format: functional, cell-based; details: KB-V1, 72 h, in the assay text read “24 uM” for “24 mM”
Summary of the method: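 MTT viability assay on P-gp-overexpressing KB-V1/Vbl cells with 24 µM verapamil hydrochloride added before the compound; 72 h exposure. Formazan read at 570/630 nm relative to untreated controls. IC50 from concentration-response curves, mean ± SD of four independent experiments.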

MCF7 [19] = experiment: Cytotoxicity against human topotecan-resistant MCF7 cells after 48 hrs by MTT assay; format: functional, cell-based; details: MCF7, 48 h; summary of the method: as §3
[20] = Ratio of IC50 for human vinblastine-resistant KBV1 cells in presence of […] ABC transporter inhibitor verapamil hydrochloride to IC50 for human vinblastine-resistant KBV1 cells; format: functional
Summary of the method: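 MTT assay in P-gp-overexpressing KB-V1/Vbl cells grown in D-MEM with 10% FCS and antibiotics. Cells were seeded and cultured 24 h, verapamil hydrochloride was optionally added, and compound exposure ran 24, 48 or 72 h. MTT was added to 0.1% final for 2 h. After the medium was discarded, formazan was dissolved in 10% SDS/DMSO with 0.6% acetic acid and read at 570 nm (630 nm background). IC50 came from concentration-response curves, four independent experiments, and the ratio is IC50 with inhibitor over IC50 without.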

HL-60 [21] = experiment: Induction of apoptosis in human HL60 cells assessed as increase of caspase 8 activity at 5 uM after 1 to 24 hrs by luminometric assay; format: functional, cell-based; summary of the method: as §4
[22] = Cytotoxicity against human 518A2 cells after 72 hrs by MTT assay; format: functional, cell-based; details: 518A2, 72 h; summary of the method: as §3
HL-60 [23] = experiment: Induction of apoptosis in human HL60 cells assessed as increase of caspase 3 activity at 5 uM after 1 to 24 hrs by luminometric assay; format: functional, cell-based; summary of the method: as §4
518A2 [24] = experiment: Induction of apoptosis in human 518A2 cells assessed as increase of ratio of Bax to Bcl-2 mRNA expression at 5 uM after 6 to 18 hrs by RT-PCR analysis; format: functional, cell-based
Summary of the method: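 518A2 cells exposed to 5 µM compound for 6 h or 18 h. bax and bcl-2 mRNA quantified by real-time PCR, normalised to GAPDH, and expressed as the bax/bcl-2 ratio.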

518A2 [25] = experiment: Induction of apoptosis in human 518A2 cells assessed as increase of caspase 9 activity at 5 uM after 2 hrs by luminometric assay; format: functional, cell-based; summary of the method: as §4
[26] = Cytotoxicity against human vinblastine-resistant KBV1 cells after 72 hrs by MTT assay; format: functional, cell-based; details: KB-V1, 72 h; summary of the method: as §3
[27] = Cytotoxicity against human vinblastine-resistant KBV1 cells after 24 hrs by MTT assay; format: functional, cell-based; details: KB-V1, 24 h; summary of the method: as §3
HL-60 [28] = experiment: Cytotoxicity against human HL60 cells after 48 hrs by MTT assay; format: functional, cell-based; details: HL-60, 48 h; summary of the method: as §3
HL-60 [29] = experiment: Induction of apoptosis in human HL60 cells assessed as increase of caspase 9 activity at 5 uM after 1 to 24 hrs by luminometric assay; format: functional, cell-based
Summary of the method: (§5)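 HL-60 leukaemia cells were treated with test compound and sampled at intervals from 1 to 24 h. Protein was measured by Bradford. Caspase-9 (Caspase-Glo 8 for line 1) was read from a luminogenic peptide substrate as relative luminescence.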

[30] = Cytotoxicity against human 518A2 cells after 24 hrs by MTT assay; format: functional, cell-based; details: 518A2, 24 h; summary of the method: as §3
HL-60 [31] = experiment: Induction of apoptosis in human HL60 cells assessed as DNA ladder formation at 5 uM after 24 hrs by agarose gel electrophoresis; format: functional, cell-based
Summary of the method: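 HL-60 cells incubated with 5 µM compound for 24 h, then examined for DNA ladder patterns.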

518A2 [32] = experiment: Induction of apoptosis in human 518A2 cells assessed as increase of caspase 9 activity at 5 uM after 1 to 24 hrs by luminometric assay; format: functional, cell-based; summary of the method: as §4
HL-60 [33] = experiment: Induction of apoptosis in human HL60 cells assessed as increase of Bax mRNA expression at 5 uM up to 24 hrs by […] analysis; format: functional, cell-based
518A2 [34] = experiment: Induction of apoptosis in human 518A2 cells assessed as increase of caspase 8 activity at 5 uM measured up to 12 hrs by luminometric assay; format: functional, cell-based; summary of the method: as §4
518A2 [35] = experiment: Induction of apoptosis in human 518A2 cells assessed as increase of caspase 3 activity at 5 uM measured up to 12 hrs by luminometric assay; format: functional, cell-based; summary of the method: as §4
HL-60 [36] = experiment: Induction of apoptosis in human HL60 cells assessed as increase of caspase 3 activity at 5 uM after 4 hrs by luminometric assay; format: functional, cell-based; summary of the method: as §4
HL-60 [37] = experiment: Induction of apoptosis in human HL60 cells assessed as increase of caspase 3 activity at 5 uM after 12 hrs by luminometric assay; format: functional, cell-based; summary of the method: as §4
518A2 [38] = experiment: Induction of apoptosis in human 518A2 cells assessed as increase of Bcl-2 mRNA expression at 5 uM up to 24 hrs by […] analysis; format: functional, cell-based
HL-60 [39] = experiment: Induction of apoptosis in human HL60 cells assessed as increase of caspase 9 activity at 5 uM after 12 hrs by luminometric assay; format: functional, cell-based; summary of the method: as §5
HL-60 [40] = experiment: Induction of apoptosis in human HL60 cells assessed as increase of Bcl-2 mRNA expression at 5 uM up to 24 hrs by […] analysis; format: functional, cell-based
HL-60 [41] = experiment: Induction of apoptosis in human HL60 cells assessed as increase of caspase 8 activity at 5 uM after 4 to 24 hrs by luminometric assay; format: functional, cell-based; summary of the method: as §4
518A2 [42] = experiment: Induction of apoptosis in human 518A2 cells assessed as increase of caspase 9 activity at 5 uM after 8 to 12 hrs by luminometric assay; format: functional, cell-based; summary of the method: as §4

Compound	Activity (HL-60 [1]) [%]	Activity (518A2 [2]) [%]	Activity (HL-60 [4]) [%]	Activity (HL-60 [5]) [%]	Activity (HL-60 [6]) [%]	Activity (518A2 [8]) [%]	Activity [9] [%]	IC50 [13] [nM]	IC50 (HL-60 [14]) [nM]	Activity [15] [%]	IC50 (HL-60 [16]) [nM]	IC50 [17] [nM]	IC50 [18] [nM]	IC50 [22] [nM]	Activity (518A2 [24])	IC50 [26] [nM]	IC50 [27] [nM]	IC50 (HL-60 [28]) [nM]	IC50 [30] [nM]	Activity (HL-60 [31])	other results
CCCCCCCCCCCCCCCCC(=O)N/N=C(\CO)[C@]1(O)Cc2c(O)c3c(c(O)c2[C@@H](O[C@H]2C[C@H](N)[C@H](O)[C@H](C)O2)C1)C(=O)c1c(OC)cccc1C3=O.Cl [DOXORUBICIN HEPTADECANOYL HYDRAZONE]	2.8	113	59	94	3.4	80	6.6	10700	280	71.2	1400	350	3700	110	Active	5100	42900	860	760	Active	IC50 (MCF7 [3]): 170 nM; IC50 (MCF7 [7]): 3000 nM; Activity (518A2 [10]): Active; Activity (518A2 [11]): Active; IC50 (MCF7 [12]): 5900 nM; IC50 (MCF7 [19]): 3200 nM; Ratio IC50 [20]: 0.74; Activity (HL-60 [21]): Active; Activity (HL-60 [23]): Active; Activity (518A2 [25]): Active; Activity (HL-60 [29]): Active; Activity (518A2 [32]): Active
COc1cccc2c1C(=O)c1c(O)c3c(c(O)c1C2=O)C[C@@](O)(C(=O)CO)C[C@@H]3O[C@H]1C[C@H](N)[C@H](O)[C@H](C)O1.Cl [DOXORUBICIN HYDROCHLORIDE]	2.8	98	28	83	5.6	74	2.5	35600	80	15.4	220	170	1020	120	Active	18300	59900	100	340	Active	Activity (HL-60 [33]): inactive; Activity (518A2 [34]): inactive; Activity (518A2 [35]): inactive; Activity (HL-60 [36]): Active; Activity (HL-60 [37]): Active; Activity (518A2 [38]): inactive; Activity (HL-60 [39]): Active; Activity (HL-60 [40]): Active; Activity (HL-60 [41]): Active; Activity (518A2 [42]): Active
